Reference: ChEMBL document CHEMBL3739308, “Resveratrol-Related Polymethoxystilbene Glycosides: Synthesis, Antiproliferative Activity, and Glycosidase Inhibition” (J Nat Prod, 2015)

Experiments:
[1] = Antiproliferative activity against human Caco2 cells after 72 hrs by MTT-based Mosmann assay relative to control; assay type: functional; details: Caco-2, 72 h
Summary of the method: (§1)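 Cells seeded at (2.5−3.0) × 10^3 per well, treated after 24 h with compound at final 0.01−100 μM; 0.5−1% DMSO controls. Exposure 3 days (72 h) at 37 °C, 5% CO2; MTT read at 570 nm, 6−8 wells per value. GI50 by NCI formula 100(T − T0)/(C − T0) = 50 versus time-zero and DMSO-control OD; mean ± SD of four experiments.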

SH-SY5Y = experiment: Antiproliferative activity against human SH-SY5Y cells after 72 hrs by MTT-based Mosmann assay relative to control; assay type: functional; summary of the method: as §1
[2] = Drug level in phosphate buffer treated with (2R,3S,4S,5S)-2-[2-(4-Methoxystyryl)-4,6-dimethoxyphenoxy]-tetrahydro-6-hydroxymethyl-2H-pyran-3,4,5-triol at 5 x 10^-5 M at pH 7.2 at 37 degC after 72 hrs by HPLC analysis in presence of Aspergillus oryzae beta-galactosidase; assay type: ADME; details: pH 7.2, 72 h
Summary of the method: (§2)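 Glycoside diluted from DMSO into 0.050 M Na2HPO4/KH2PO4 pH 7.2 to final 5.0 × 10−5 M (≤1.0% DMSO). Almond β-glucosidase (1.2 U/mL) or A. oryzae β-galactosidase (0.7 U/mL) added; 37 °C, shaking at 400 rpm, sampled up to 96 h. Enzyme-free controls run. Reversed-phase HPLC at 305 nm; released aglycone quantified against 10−5−10−6 M calibration curves. Triplicate.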

[3] = Inhibition of Saccharomyces cerevisiae alpha-glucosidase using pNP-alpha-Glc as substrate assessed as release of p-nitrophenol incubated for 2 hrs by spectrophotometric analysis
Summary of the method: (§3)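 Substrate at final 6.5 × 10−5 M in DMSO/0.050 M phosphate buffer pH 7.2, 25 °C, with five inhibitor levels (≤1.0% DMSO). Enzyme: 2.0 U/mL yeast α-glucosidase, 2 h; 2.9 U/mL almond β-glucosidase, 30 min. Nitrophenol release read at 400 nm; % inhibition from residual activity versus no-compound activity; IC50 = 50% inhibition. Triplicate; mean ± SD of three experiments.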

[4] = Stability of the compound in phosphate buffer assessed as Aspergillus oryzae beta-galactosidase-mediated compound hydrolysis at 5 x 10^-5 M at pH 7.2 at 37 degC measured within 96 hrs by HPLC analysis; assay type: ADME; details: pH 7.2, 96 h, 50 µM; summary of the method: as §2
[5] = (§4) Half life in phosphate buffer assessed as almond beta-glucosidase-mediated compound hydrolysis at 5 x 10^-5 M at pH 7.2 at 37 degC measured within 96 hrs by HPLC analysis; assay type: ADME; details: prunus dulcis, buffer, pH 7.2, 96 h, 50 µM; summary of the method: as §2
[6] = molecular target: β-galactosidase (Aspergillus Oryzae) (Aspergillus oryzae, UniProt Q2UCU3); experiment: Inhibition of Aspergillus oryzae beta-galactosidase using oNP-beta-Gal as substrate assessed as release of o-nitrophenol incubated for 30 mins by spectrophotometric analysis
Summary of the method: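 Inhibition assay (modified Tsujii method) at 25 °C. Substrate at 6.5 × 10−5 M final in DMSO/phosphate buffer (Na2HPO4/KH2PO4 0.050 M, pH 7.2). Enzyme at 4.0 U/mL. Compound stocks 2.6−4.7 × 10−4 M, five concentrations; DMSO ≤1.0% final. Absorbance read at 400 nm. Percent inhibition taken from residual activity versus no-compound control. IC50 is the mean of three experiments.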

[7] = Inhibition of almond beta-glucosidase using pNP-beta-Glc as substrate assessed as release of p-nitrophenol incubated for 30 mins by spectrophotometric analysis; parameters: species or system Prunus dulcis; summary of the method: as §3
beta-glucosidase = experiment: as §4; assay type: ADME; details: prunus dulcis, almond beta-glucosidase in phosphate buffer, pH 7.2; summary of the method: as §2
beta-galactosidase = experiment: Half life in phosphate buffer assessed as Aspergillus oryzae beta-galactosidase-mediated compound hydrolysis at 5 x 10^-5 M at pH 7.2 at 37 degC measured within 96 hrs by HPLC analysis
[8] = Antiproliferative activity against human Caco2 cells; assay type: functional, cell-based; details: Caco-2; summary of the method: as §1

β-galactosidase (Aspergillus Oryzae), sequence (Q2UCU3 whole entry, looked up): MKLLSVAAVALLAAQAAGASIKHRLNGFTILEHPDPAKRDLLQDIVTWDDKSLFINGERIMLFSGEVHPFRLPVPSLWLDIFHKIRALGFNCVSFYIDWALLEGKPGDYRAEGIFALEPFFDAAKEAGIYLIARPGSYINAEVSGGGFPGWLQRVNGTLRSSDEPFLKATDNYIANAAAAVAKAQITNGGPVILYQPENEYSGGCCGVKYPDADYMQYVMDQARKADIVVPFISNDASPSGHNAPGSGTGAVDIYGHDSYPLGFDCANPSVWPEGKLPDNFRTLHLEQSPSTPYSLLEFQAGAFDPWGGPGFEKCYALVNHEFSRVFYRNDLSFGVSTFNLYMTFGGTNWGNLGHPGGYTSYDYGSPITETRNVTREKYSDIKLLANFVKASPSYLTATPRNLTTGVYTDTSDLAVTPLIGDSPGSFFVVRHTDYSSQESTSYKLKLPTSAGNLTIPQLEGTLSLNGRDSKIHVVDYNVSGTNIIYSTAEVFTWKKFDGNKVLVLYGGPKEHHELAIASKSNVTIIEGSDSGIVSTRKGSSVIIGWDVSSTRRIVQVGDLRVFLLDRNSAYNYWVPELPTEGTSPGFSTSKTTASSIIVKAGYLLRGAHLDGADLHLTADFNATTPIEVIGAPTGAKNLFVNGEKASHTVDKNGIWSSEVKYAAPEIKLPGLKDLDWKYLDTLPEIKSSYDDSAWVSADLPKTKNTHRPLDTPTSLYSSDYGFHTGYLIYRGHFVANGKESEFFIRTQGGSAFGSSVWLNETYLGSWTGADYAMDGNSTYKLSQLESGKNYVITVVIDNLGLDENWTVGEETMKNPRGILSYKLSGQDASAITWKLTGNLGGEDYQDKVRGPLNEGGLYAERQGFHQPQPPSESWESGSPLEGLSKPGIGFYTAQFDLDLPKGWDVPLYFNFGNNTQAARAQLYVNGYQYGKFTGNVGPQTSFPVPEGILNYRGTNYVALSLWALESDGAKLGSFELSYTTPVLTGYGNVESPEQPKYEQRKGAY

Row | Structure (SMILES) | GI50 [1] [µM] | GI50 (SH-SY5Y) [µM] | Drug metabolism [2] | IC50 [3] [µM] | Stability [4] | Stability [5] | IC50 [6] [µM] | IC50 ([7]; read-out: IC50) [µM] | half-life at 50 µM (beta-glucosidase) [h] | IC50 [7] | half-life at 50 µM (beta-galactosidase) [h] | IC50 [8] [µM]
1 | COc1cc(/C=C/c2cc(OC)cc(OC)c2O)cc(OC)c1 | > 10 | > 10 | – | – | – | – | – | – | – | – | – | –
2 | COc1cc(/C=C/c2ccc(OC)c(OC)c2)c(O)c(OC)c1 | 3 | 14.3 | – | – | – | – | – | – | – | – | – | –
3 | COc1ccc(/C=C/c2cc(OC)cc(OC)c2O)cc1 | 5.8 | 4.5 | metabolite_detected | – | – | – | – | – | – | – | – | –
4 | COc1ccc(/C=C/c2cc(OC)cc(OC)c2O[C@H]2O[C@H](CO)[C@H](O)[C@H](O)[C@H]2O)cc1 | > 10 | 48.4 | – | 201 | Stable | Stable | 298 | 350 | – | – | – | –
5 | COc1cc(/C=C/c2cc(OC)cc(OC)c2O[C@H]2O[C@H](CO)[C@@H](O)[C@H](O)[C@H]2O)cc(OC)c1 | 44.2 | > 10 | – | 133 | Stable | – | 297 | 272 | 70 | – | – | –
6 | COc1cc(/C=C/c2ccc(OC)c(OC)c2)c(O[C@H]2O[C@H](CO)[C@@H](O)[C@H](O)[C@H]2O)c(OC)c1 | > 10 | > 10 | – | 78 | Stable | – | 258 | 192 | 20 | – | – | –
7 | COc1cc(/C=C/c2cc(OC)cc(OC)c2O[C@H]2O[C@H](CO)[C@H](O)[C@H](O)[C@H]2O)cc(OC)c1 | 16 | 22.5 | – | 332 | Stable | Stable | 296 | – | – | Not Active | – | –
8 | COc1ccc(/C=C/c2cc(OC)cc(OC)c2O[C@H]2O[C@H](CO)[C@@H](O)[C@H](O)[C@H]2O)cc1 | > 10 | 21.9 | – | 91 | – | – | – | 208 | 11 | – | 77 | –
9 | COc1cc(/C=C/c2ccc(OC)c(OC)c2)c(O[C@H]2O[C@H](CO)[C@H](O)[C@H](O)[C@H]2O)c(OC)c1 | > 10 | > 10 | – | 70 | Stable | Stable | 299 | 170 | – | – | – | –
10 | COc1cc(/C=C/C(=O)CC(=O)/C=C/c2ccc(O)c(OC)c2)ccc1O [CURCUMIN] | – | – | – | – | – | – | – | – | – | – | – | 10.3
11 | CC/C(=C(/CC)c1ccc(O)cc1)c1ccc(O)cc1 [DIETHYLSTILBESTROL] | – | – | – | – | – | – | – | – | – | – | – | 75
12 | O=c1[nH]cc(F)c(=O)[nH]1 [FLUOROURACIL] | 2.2 | 1.5 | – | – | – | – | – | – | – | – | – | –
